Active and inactive are the calls of the source. The calls are words filed in the database; no cut-off is given here.
What was measured:
MC3T3-E1 [1] = test: Osteo-blastogenic activity in mouse MC3T3-E1 cells assessed as stimulation of ALP activity at 10 uM supplemented with fresh medium every 3 to 4 days and measured after 14 days relative to control; assay type: functional
How it was run: (§1)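 MC3T3-E1 subclone 4 osteoblastic cells were grown in α-MEM at 37 °C under 5% CO2 with compound present during differentiation. ALP activity was read 14 d after induction and expressed as % of untreated cells. Values are mean ± SD of three independent experiments.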

[2] = Inhibition of M-CSF/RANKL-induced osteoclast differentiation in C57BL/6 mouse bone marrow macrophage assessed as reduction in multinucleated TRAP+ cells incubated for 6 days with fresh media replacement on day 3 and measured on day 6 by TRAP staining-based microscopic analysis; assay type: functional, cell-based; details: C57BL/6, BMDM
How it was run: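 BMM came from femur and tibia marrow of 5–8-week-old male C57BL/6 mice and were purified over lymphocyte separation medium. Cells, 1 × 10^5 per well, were grown in α-MEM/10% FBS with M-CSF (60 ng/mL) and RANKL (150 ng/mL) for 6 d, medium changed day 3. Compound range was 0.01−100 μM. TRAP+ multinucleated cells were counted on day 6.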

MC3T3-E1 [3] = test: Osteo-blastogenic activity in mouse MC3T3-E1 cells assessed as stimulation of ALP activity at 50 uM supplemented with fresh medium every 3 to 4 days and measured after 14 days relative to control; assay type: functional; how it was run: as §1
Mus musculus [4] = test: Antiosteoporotic activity in ddY mouse model of OVX-induced osteoporosis assessed as increase in trabecular thickness in femur bone at 10 mg/kg, po administered once daily via gavage for 4 weeks by microcomputed tomographic analysis; assay type: functional, organism-based
How it was run: (§2)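 Female ddY mice were ovariectomized. Oral gavage began 1 week after surgery and ran once daily for 28 d. Vehicle was 300 μL PBS containing 0.5% (v/v) DMSO, also given to sham and OVX controls. Mice were then euthanized and femur and tibia fixed for CT imaging. Values are mean ± SD of four mice.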

Mus musculus [5] = test: Antiosteoporotic activity in ddY mouse model of OVX-induced osteoporosis assessed as increase in ratio of bone volume/trabecular volume in femur bone at 10 mg/kg, po administered once daily via gavage for 4 weeks by microcomputed tomographic analysis; assay type: functional, organism-based; how it was run: as §2
Mus musculus [6] = test: Antiosteoporotic activity in ddY mouse model of OVX-induced osteoporosis assessed as increase in cross-sectional thickness in femur bone at 10 mg/kg, po administered once daily via gavage for 4 weeks by microcomputed tomographic analysis; assay type: functional, organism-based; how it was run: as §2
Mus musculus [7] = test: Antiosteoporotic activity in ddY mouse model of OVX-induced osteoporosis assessed as reduction in trabecular separation in femur bone at 10 mg/kg, po administered once daily via gavage for 4 weeks by microcomputed tomographic analysis; assay type: functional, organism-based; how it was run: as §2
Mus musculus [8] = test: Antiosteoporotic activity in ddY mouse model of OVX-induced osteoporosis assessed as increase in femur bone mineral density at 10 mg/kg, po administered once daily via gavage for 4 weeks by microcomputed tomographic analysis; assay type: functional, organism-based; how it was run: as §2
[9] = target: Isopentenyl-diphosphate Delta-isomerase 1 (Rattus norvegicus, UniProt O35760); test: Inhibition of isopentenyl diphosphate isomerase in Sprague-Dawley rat liver S100 fraction preincubated for 10 min followed by MVA addition by HPLC analysis
Mus musculus [10] = test: Antiosteoporotic activity in ddY mouse model of OVX-induced osteoporosis assessed as increase in trabecular number in femur bone at 10 mg/kg, po administered once daily via gavage for 4 weeks by microcomputed tomographic analysis; assay type: functional, organism-based; how it was run: as §2
Mus musculus [11] = test: Antiosteoporotic activity in ddY mouse model of OVX-induced osteoporosis assessed as increase in new bone volume in femur bone at 10 mg/kg, po administered once daily via gavage for 4 weeks by microcomputed tomographic analysis; assay type: functional, organism-based; how it was run: as §2
MC3T3-E1 [12] = test: Osteo-blastogenic activity in mouse MC3T3-E1 cells assessed as stimulation of ALP activity at 1 uM supplemented with fresh medium every 3 to 4 days and measured after 14 days relative to control; assay type: functional; how it was run: as §1
BMDM [13] = test: Suppression of NFATc1 expression in M-CSF induced C57BL/6 mouse bone marrow macrophages at 10 uM measured over 5 days by Western blot analysis; assay type: functional, cell-based
How it was run: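 C57BL/6 BMM were kept proliferating with M-CSF in the absence of RANKL and treated with compound (0.5 or 10 μM). NFATc1 expression was followed over the culture period by Western blot.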

[14] = Cytotoxicity against mouse RAW264.7 cells after 24 hrs by MTT assay; assay type: cell-based; details: read-out: LD50
How it was run: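 RAW264.7 macrophages (preosteoclast line) were kept in DMEM at 37 °C under 5% CO2 and tested without RANKL. MTT read-out of growth and survival, expressed as LD50.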

BMDM [15] = test: Inhibition of RANKL-induced osteoclastogenesis in C57BL/6 mouse bone marrow macrophages assessed as increase in NFkappaB expression at 10 uM measured over 5 days by Western blot analysis; assay type: functional, cell-based
How it was run: (§3)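 C57BL/6 BMM were grown with M-CSF plus RANKL over the course of osteoclastogenesis, treated at 0.5 or 10 μM. NF-κB and NFATc1 were followed by Western blot. The negative control was M-CSF only.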

BMDM [16] = test: Effect on NFkappaB expression in M-CSF induced C57BL/6 mouse bone marrow macrophages at 10 uM measured over 5 days by Western blot analysis; assay type: functional, cell-based
How it was run: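 C57BL/6 BMM were proliferated with M-CSF alone without RANKL and treated at 0.5 or 10 μM. NF-κB expression was followed over time by Western blot.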

[17] = Toxicity in ddY mouse model of OVX-induced osteoporosis assessed as increase in body weight at 10 mg/kg, po administered once daily via gavage for 4 weeks measured 5 weeks post OVX-challenge; assay type: organism-based; details: in vivo, 840 h
How it was run: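 Dosing of ddY mice began one week after ovariectomy: compound in 300 μL of 0.5% (v/v) DMSO-containing PBS by gavage once daily for 28 d. OVX and sham controls received vehicle. Body weight was compared with sham control 5 weeks after OVX.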

HCT-116 = test: Antiproliferative activity against human HCT116 cells after 24 hrs by MTT assay; assay type: functional; details: HCT-116, 24 h, read-out: LD50 (the source's name)
How it was run: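 Cells were maintained in DMEM at 37 °C under 5% CO2. Growth and survival were estimated by MTT assay, and the value is reported as LD50.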

BMDM [18] = test: Inhibition of RANKL-induced osteoclastogenesis in C57BL/6 mouse bone marrow macrophages assessed as reduction in NFATc1 expression at 10 uM measured over 5 days by Western blot analysis; assay type: functional, cell-based; how it was run: as §3

Sequence of Isopentenyl-diphosphate Delta-isomerase 1 (O35760 whole entry): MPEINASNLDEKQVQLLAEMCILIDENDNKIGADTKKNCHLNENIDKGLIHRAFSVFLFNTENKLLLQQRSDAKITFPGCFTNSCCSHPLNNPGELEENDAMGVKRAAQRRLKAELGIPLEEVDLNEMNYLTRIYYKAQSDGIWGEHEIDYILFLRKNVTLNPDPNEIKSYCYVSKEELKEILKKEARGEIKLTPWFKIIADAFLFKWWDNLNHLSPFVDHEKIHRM

SMILES | Activity (MC3T3-E1 [1]) | IC50 [2] | Activity (MC3T3-E1 [3]) | also measured
C=CCOc1ccc(/C=C/C(C)=O)cc1O | 120% | 18 µM | 140% | 
NCCCC(O)(P(=O)(O)O)P(=O)(O)O [ALENDRONATE SODIUM] |  | 3.7 µM |  | Activity (Mus musculus [4]): inactive; Activity (Mus musculus [5]): Active; Activity (Mus musculus [6]): Active; Activity (Mus musculus [7]): Active; Activity (Mus musculus [8]): Active; IC50 [9]: 1.7 µM; Activity (Mus musculus [10]): Active; Activity (Mus musculus [11]): Active
CC(=O)/C=C/c1ccc(O)c(F)c1 | 100% | 8.3 µM | 100% | 
COC(=O)c1ccc(O)c(O)c1 [METHYL PROTOCATECHUATE] | 110% | 78 µM | 100% | 
NC(=O)/C=C/c1ccc(F)c(O)c1 | 110% | 25 µM | 120% | 
CC(=O)/C=C/c1ccc(F)c(O)c1 | 100% | 15 µM | 100% | 
CC(=O)/C=C/c1ccc(OC(C)C)c(O)c1 | 100% | 24 µM | 94% | 
CC[C@H](C)[C@H](NC(=O)[C@H](CCC(=O)O)NC(=O)[C@H](CO)NC(=O)[C@@H](NC(=O)[C@@H](N)CO)C(C)C)C(=O)N[C@@H](CCC(N)=O)C(=O)N[C@@H](CC(C)C)C(=O)N[C@@H](CCSC)C(=O)N[C@@H](Cc1cnc[nH]1)C(=O)N[C@@H](CC(N)=O)C(=O)N[C@@H](CC(C)C)C(=O)NCC(=O)N[C@@H](CCCCN)C(=O)N[C@@H](Cc1cnc[nH]1)C(=O)N[C@@H](CC(C)C)C(=O)N[C@@H](CC(N)=O)C(=O)N[C@@H](CO)C(=O)N[C@@H](CCSC)C(=O)N[C@@H](CCC(=O)O)C(=O)N[C@@H](CCCNC(=N)N)C(=O)N[C@H](C(=O)N[C@@H](CCC(=O)O)C(=O)N[C@@H](Cc1c[nH]c2ccccc12)C(=O)N[C@@H](CC(C)C)C(=O)N[C@@H](CCCNC(=N)N)C(=O)N[C@@H](CCCCN)C(=O)N[C@@H](CCCCN)C(=O)N[C@@H](CC(C)C)C(=O)N[C@@H](CCC(N)=O)C(=O)N[C@@H](CC(=O)O)C(=O)N[C@H](C(=O)N[C@@H](Cc1cnc[nH]1)C(=O)N[C@@H](CC(N)=O)C(=O)N[C@@H](Cc1ccccc1)C(=O)O)C(C)C)C(C)C [TERIPARATIDE] |  |  |  | Activity (MC3T3-E1 [12]): 140%
O=C(O)Cc1ccccc1 [PHENYLACETIC ACID] | 120% | > 100 µM | 110% | 
COc1cc(/C=C/C(C)=O)ccc1O [DEHYDROZINGERONE] | 110% | 7.5 µM | 600% | Activity (BMDM [13]): Active; CC50 at 24 h [14]: > 5000 µM; Activity (Mus musculus [4]): Active; Activity (Mus musculus [5]): Active; Activity (Mus musculus [6]): Active; inhibition (BMDM [15]): Active; Activity (BMDM [16]): inactive; Activity [17]: Toxic; Activity (Mus musculus [7]): Active; Activity (Mus musculus [8]): Active; CC50 (HCT-116): 310 µM; Activity (Mus musculus [10]): Active; inhibition (BMDM [18]): Active; Activity (Mus musculus [11]): Active
O=Cc1ccc(O)c(O)c1 [PROTOCATECHUALDEHYDE] | 110% | 15 µM | 140% | 
O=C(O)Cc1ccc(O)c(O)c1 [3,4-DIHYDROXYPHENYLACETIC ACID] | 120% | 75 µM | 170% | 
O=C(/C=C/c1ccc(O)c(O)c1)O[C@@H]1C[C@](O)(C(=O)O)C[C@@H](O)[C@H]1O [CHLOROGENIC ACID] | 110% | 86 µM | 150% | 
Cc1ccc(/C=C/C(N)=O)cc1O | 110% | 15 µM | 120% | 
CC(=O)/C=C/c1ccc(OCc2ccccc2)c(O)c1 | 130% | 19 µM | 140% | 
CC(=O)/C=C/c1ccc(O)cc1 | 110% | 32 µM | 150% | 
O=C(/C=C/c1ccc(O)c(O)c1)O[C@@H]1C[C@@](O)(C(=O)O)C[C@@H](O)[C@@H]1O | 120% | 48 µM | 170% | 
O=C(O)/C=C/c1ccc(O)c(O)c1 [CAFFEIC ACID] | 120% | 41 µM | 130% | 
O=C(O)c1ccc(O)c(O)c1 [PROTOCATECHUIC ACID] | 100% | 89 µM | 140% | 
O=C(O)/C=C/c1ccccc1 [CINNAMIC ACID] | 100% | > 100 µM | 110% | 
CC(=O)/C=C/c1ccc(C)c(O)c1 | 100% | 5.9 µM | 130% | 
COC(=O)Cc1ccc(O)c(O)c1 | 100% | 80 µM | 130% | 
